KCC2 mod = modulates chloride dependent transport by human KCC2; B-score of Tl+ flux slope (higher = more flux/activation; lower = inhibition) at 10 µM; 190,000 compounds, 2.2% hits; AID 1456; KCC2 cells, thallium flux FluoZin-2 fluorescence;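 active = thallium flux slope and its plate-corrected score both differing from the plate sample mean at a set confidence after two filtering rounds, in either direction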;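 note: slope of fluorescence scaled to starting intensity during 10 to 20 s after thallium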
KCNQ1 act = potentiates or activates the human KCNQ1 potassium channel | B-score at 10 µM | 310,000 compounds, 0.35% hits | P51787 | CHO-K1 KCNQ1, thallium flux FluxOR fluorescence; hits give high values;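 active = fluorescence ratio B-score, a plate-corrected score, at least three library SD, with initial intensity B-score within 5 SD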
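assay system = CHO-K1 cells stably expressing KCNQ1 | medium = assay buffer, equal DMSO in all wells | timing = 37 °C overnight plating, 90-min dark dye load, 20-min compound pretreatment | measured by = kinetic FluxOR thallium fluorescence, 10-s 1-Hz baseline, 110-s post-stimulus read | measure = fluorescence change relative to baseline, converted to B score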
hERG rescue = shields human hERG channel from block by proarrhythmic agents; Q12809; CHO-hERG, FluxOR thallium flux, dofetilide IC70 present; activation (rescue from dofetilide block), less the hit threshold, % at 10 µM; 310,000 compounds, 0.51% hits; AID 1511;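 active = activation above the mean of controls blocked by dofetilide plus 5 SD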;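 note: thallium influx through hERG after potassium depolarization seen as dye fluorescence rise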
Target sequence (Q12809 whole entry, looked up): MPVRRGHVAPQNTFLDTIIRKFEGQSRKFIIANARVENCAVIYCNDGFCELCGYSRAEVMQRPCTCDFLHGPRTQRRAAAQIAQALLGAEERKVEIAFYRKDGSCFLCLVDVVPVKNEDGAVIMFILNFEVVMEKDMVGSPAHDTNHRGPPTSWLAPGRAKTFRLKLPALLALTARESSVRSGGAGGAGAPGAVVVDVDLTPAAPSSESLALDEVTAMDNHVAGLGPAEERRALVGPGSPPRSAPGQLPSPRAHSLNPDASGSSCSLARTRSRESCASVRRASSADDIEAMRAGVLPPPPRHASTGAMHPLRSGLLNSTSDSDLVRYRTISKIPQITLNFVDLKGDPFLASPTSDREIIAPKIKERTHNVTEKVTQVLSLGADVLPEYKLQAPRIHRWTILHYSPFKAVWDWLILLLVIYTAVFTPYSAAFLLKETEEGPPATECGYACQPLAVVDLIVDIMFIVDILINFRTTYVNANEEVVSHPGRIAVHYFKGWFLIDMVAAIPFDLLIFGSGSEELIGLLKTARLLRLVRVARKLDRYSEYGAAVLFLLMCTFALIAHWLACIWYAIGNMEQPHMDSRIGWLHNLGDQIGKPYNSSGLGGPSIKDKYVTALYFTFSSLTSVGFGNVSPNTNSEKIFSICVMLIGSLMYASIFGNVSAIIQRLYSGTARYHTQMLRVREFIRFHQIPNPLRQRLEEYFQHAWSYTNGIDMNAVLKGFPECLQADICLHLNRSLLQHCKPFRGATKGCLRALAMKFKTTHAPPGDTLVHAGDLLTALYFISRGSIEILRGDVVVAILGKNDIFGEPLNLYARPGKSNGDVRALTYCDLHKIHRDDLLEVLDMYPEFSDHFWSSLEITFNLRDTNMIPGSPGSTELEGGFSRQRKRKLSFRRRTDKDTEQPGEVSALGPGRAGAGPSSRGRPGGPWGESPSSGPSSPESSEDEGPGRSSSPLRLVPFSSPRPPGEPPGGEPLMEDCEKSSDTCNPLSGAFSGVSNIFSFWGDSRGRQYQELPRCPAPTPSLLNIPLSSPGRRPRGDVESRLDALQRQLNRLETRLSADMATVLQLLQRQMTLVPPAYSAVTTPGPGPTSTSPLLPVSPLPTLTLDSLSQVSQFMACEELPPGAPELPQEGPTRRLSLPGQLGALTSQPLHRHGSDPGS
KCNK3 block = human KCNK3 channel inhibition, primary screen. CHO-KCNK3 thallium flux, FluxOR fluorescence; hits give low values. B-score at 10 µM. 340,000 compounds, 0.84% hits. O14649;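 active = B-score under library mean minus 4 SD, starting fluorescence ratio at most library mean plus 5 SD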;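 note: more negative B-score means stronger inhibition of thallium flux through KCNK3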
KCNK9 inh = inhibitors of human KCNK9 two-pore domain potassium channel | Q9NPC2 | B-score at 10 µM | HEK293 KCNK9, FluxOR thallium flux fluorescence; hits give low values | 310,000 compounds, 1.2% hits | AID 488922;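 active = ratio B-score over 3 SD below the library mean, with starting fluorescence within 5 SD of its mean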;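 note: negative B-score means less thallium flux so channel inhibition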
KCNQ1 inh = inhibitors of human KCNQ1 potassium channel; B-score at 10 µM; P51787; AID 2642; CHO-K1 KCNQ1, FluxOR thallium flux fluorescence; hits give high values; 310,000 compounds, 1.3% hits;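 active = compounds whose thallium flux B-score, printed positive for inhibition, exceeds three library SD while starting fluorescence stays within three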;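 note: channel opened by potassium depolarization with thallium stimulus after 20 min compound exposure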
KCC2 secondary = confirmation of human KCC2 transport modulators; HEK293-KCC2, thallium flux, FluoZin2 fluorescence; hits give high values; AID 1713; normalised thallium flux (F/F0 slope) at 10 µM; 3,700 compounds, 15% hits; shares compounds with KCC2 mod;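 active = thallium flux slope above the same plate's solvent-only control mean plus 3 SD; inconclusive = the two replicate wells disagree; inactive = no significant difference from solvent-only control wells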
KCC2 bumet counter = thallium flux despite bumetanide block in KCC2 cells, secondary assay 3; normalized thallium flux at 10 µM; shares compounds with KCC2 mod; 3,700 compounds, 49% hits; HEK293-KCC2 + bumetanide/ouabain, thallium flux FluoZin2; hits give high values;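 active = thallium entry rate above the same plate's blocked-transporter control wells by more than 3 SD; inconclusive = the two repeat wells disagree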;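 note: raw slope of fluorescence over initial fluorescence between 10 and 20 s after thallium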
KCC2 secondary2 = confirmation of human KCC2 transport modulators; shares compounds with KCC2 mod; HEK293-KCC2, thallium flux FluoZin2 fluorescence; actives lie on both sides; F/F0 rise rate, 10–20 s post-thallium; AID 1715; normalized thallium flux at 10 µM; 3,700 compounds, 23% hits;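 active = thallium flux slope more than 3 SD above or below the plate's solvent-only control mean, mostly below; inconclusive = the two repeat wells disagreed; inactive = no significant shift from solvent-only controls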;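 note: raw slope with 0.1% DMSO as baseline and bumetanide as block control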
HEK counter1 = acts in parental HEK cells, KCC2 counter-screen; shares compounds with KCC2 mod; HEK293 parental cells, thallium flux FluoZin2, ouabain; baseline-ratio fluorescence slope, 10–20 s after thallium; thallium flux rate (normalised fluorescence) at 10 µM; 3,700 compounds, 46% hits; AID 1716;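 active = thallium flux rate significantly above the same plate's solvent-only control wells, beyond their mean plus 3 SD; inconclusive = the two replicate wells gave conflicting results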
KCC2 ouabain = confirmation of human KCC2 modulators with ouabain | shares compounds with KCC2 mod | HEK293-KCC2, thallium flux FluoZin2 fluorescence; bidirectional: low = inhibitor, high = activator | raw Tl+ flux slope (below DMSO = inhibition, above = activation) at 10 µM | 3,700 compounds, 48% hits;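 active = thallium flux slope beyond 3 SD from same-plate DMSO control mean in most replicates, usually higher, sometimes lower; inconclusive = repeat tests gave conflicting results; inactive = no significant difference from controls in most replicates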;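 note: slope of initial-normalized fluorescence between seconds 10 and 20 after thallium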
HEK293 Tl flux2 = acts in parental HEK cells, second KCC2 counter-screen | shares compounds with KCC2 mod | HEK293 parental, thallium flux FluoZin-2 fluorescence slope | thallium flux slope at 10 µM | 3,700 compounds, 33% hits | AID 1718;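 active = thallium flux slope above the same plate's solvent-control mean plus 3 SD in both duplicate wells; inconclusive = duplicate wells that disagreed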;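 note: run without ouabain in cells lacking the KCC2 cotransporter; slope of fluorescence scaled to its starting value between 10 and 20 s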
* hit, by the source's call; i = inactive; ? = inconclusive; · = no result given. Shown are actives, neighbours in structure and some others; about 4.1% of the full set was active somewhere.

SMILES	KCC2 mod	KCNQ1 act	hERG rescue	KCNK3 block	KCNK9 inh	KCNQ1 inh	KCC2 secondary	KCC2 bumet counter	KCC2 secondary2	HEK counter1	KCC2 ouabain	HEK293 Tl flux2
Cc1ccc(N2CC(C(=O)N3CCc4ccccc4C3)CC2=O)cc1 (stereo not drawn)	·	i	0.1	i	i	i	0.00694	0.00424	0.029	0.00707	0.0169	0.00967
COc1ccc(C(=S)N(C)C)cc1OC	0.301	i	-4.6	i	i	i	·	·	·	·	·	·
CC(=O)Nc1ccc(C(=O)N2CCCC2)cc1	-4.54*	i	-5.6	i	i	i	0.00609	0.00468	0.03	0.00806	0.0191	0.0107
O=C(NC1CCCCCC1)C1CCN(c2nc3ccccc3o2)CC1	·	i	-7.8	i	i	i	0.00937	0.00568	?	0.00419	0.0181*	0.0108
Cc1cc(C)n(CC(=O)N2c3ccccc3Sc3ccc(C(F)(F)F)cc32)n1	1.06	i	-10.6	i	i	i	·	·	·	·	·	·
COc1ccc(OCCNc2cc(N3CCOCC3)ccc2[N+](=O)[O-])cc1	-4.74*	i	-3.0	i	i	i	0.0083	0.00611	0.0338	0.00742	0.0211	0.0105
Cc1sc2nc(CSc3ccccc3)nc(N3CCC(C(N)=O)CC3)c2c1C	-0.889	i	-7.7	i	i	i	·	·	·	·	·	·
Cc1onc(-c2c(Cl)cccc2Cl)c1NC(=O)NN(C)c1ccc([N+](=O)[O-])cn1	0.136	i	1.6	i	i	i	·	·	·	·	·	·
CCOc1ccc(Nc2cc(=O)[nH]c(=O)[nH]2)cc1	·	i	-9.5	i	i	i	·	·	·	·	·	·
O=C(CCCCCn1c(SCC(=O)c2ccccc2)nc2ccccc2c1=O)NCc1ccco1	-0.364	i	-19.1	i	i	i	·	·	·	·	·	·
CCn1c(SCC(=O)c2ccc(OC)cc2)nnc1C(C)NC(=O)c1ccc(OC)cc1 (stereo not drawn)	·	i	-7.2	i	i	i	·	·	·	·	·	·
Cc1ccc(P(=O)(OCCN2CCOCC2)C(C)(C)C)o1 (stereo not drawn)	·	i	-10.2	i	i	i	·	·	·	·	·	·
C=CCn1c(O)c(N=NC(=S)Nc2ccccc2F)c2cc(S(=O)(=O)N3CCOCC3)ccc21	63.9*	10*	5.9*	i	i	i	0.0182*	0.0497*	0.0382	0.0558*	0.0494*	0.0196*
O=C(NC(=S)NN1CCCCC1c1cccnc1)c1ccc(Cl)cc1Cl (stereo not drawn)	9.07*	i	-13.7	i	i	i	0.0124*	0.0212*	0.0346	0.0118*	?	?
CCCn1nnc(NCc2ccc(OCc3cccs3)c(OC)c2)n1	-2.94*	i	-11.3	i	i	i	0.00693	0.00464	0.0281	0.00728	?	0.0105
CCOC(=O)c1c(C)[nH]c(C(=O)COC(=O)C2CC2)c1C	·	·	·	i	·	·	·	·	·	·	·	·
COc1cc(/C=C/C(=O)OCC(=O)NCCN2C(=O)CSC2=O)ccc1OC(F)F	-0.0678	i	-8.0	i	i	i	·	·	·	·	·	·
COc1ccc(OC)c(S(=O)(=O)Nc2cnc3ccccc3c2)c1	-5.59*	i	-11.1	i	i	i	0.0068	0.00479	0.0307	0.00814	0.019	0.0106
Cc1ccccc1-c1ncc(CN2CCN(C3CCCCC3)C(CCO)C2)cn1 (stereo not drawn)	·	i	-9.0	i	i	i	·	·	·	·	·	·
COc1cccc(CNC(=O)CSc2ccc(-c3cccs3)nn2)c1	-3.17*	i	-7.9	i	i	i	0.015	0.00532	?	0.00717	0.0143	0.0103
O=C(O)c1ccc(NC(=S)NC(=O)c2cccc(COc3ccccc3)c2)cc1	-3.73*	i	-9.9	i	i	6*	0.00834	?	0.0343	0.00395	?	0.011
O=c1c2ccccc2nc(-c2ccc(Cl)cc2Cl)n1O	5.72*	i	-5.6	i	i	i	0.0121*	0.0198*	0.034	0.0116*	0.0291*	0.0109
CCOCc1[nH]c(=S)[nH]c(=O)c1Cc1ccc(OCC(C)C)cc1	21.9*	i	-5.4	i	i	i	0.0138*	0.061*	0.0389	?	0.0395*	?
CN=c1scc(-c2ccccc2F)n1/N=C(\C)c1cccnc1	-3.91*	i	-11.6	i	i	i	0.00702	0.00482	?	0.00773	?	0.0109
Cc1cc(C)nc(N/C(=N\S(=O)(=O)Cc2ccccc2)Nc2cccc(Cl)c2C)n1	·	i	-17.2	i	i	i	·	·	·	·	·	·
SMILES	KCC2 mod	KCNQ1 act	hERG rescue	KCNK3 block	KCNK9 inh	KCNQ1 inh	KCC2 secondary	KCC2 bumet counter	KCC2 secondary2	HEK counter1	KCC2 ouabain	HEK293 Tl flux2
Cc1cn(C2OC(COC(=O)c3ccccc3)C(O)C2O)c(=O)[nH]c1=O (stereo not drawn)	·	i	-13.8	i	i	i	·	·	·	·	·	·
CSc1ccccc1NC(=O)c1cnccn1	3.42*	i	-11.6	i	i	i	0.00719	0.00485	0.0331	0.00706	0.0197	0.00992
O=C(Nc1nnc(-c2ccccc2Cl)o1)c1cc2cc([N+](=O)[O-])ccc2s1	6.56*	·	·	·	·	·	0.00549	0.0147*	0.0344	0.0163*	?	0.0166*
O=C(C1CCCN(S(=O)(=O)c2cccc3nsnc23)C1)N1CCc2ccccc2C1 (stereo not drawn)	-3.16*	i	-7.5	i	i	i	0.00778	0.0054	0.03	0.00726	0.0188	0.0107
O=C(COC(=O)/C=C/c1cccc(C(F)(F)F)c1)Nc1ccc(Cl)cn1	·	·	·	i	·	·	·	·	·	·	·	·
COc1ccc(NC2CCCN(C(=O)CCc3cccc(F)c3)C2)cc1 (stereo not drawn)	·	i	-9.6	i	i	i	·	·	·	·	·	·
COc1ccccc1NC(=O)NNC(=O)COc1ccc2ccccc2c1	·	i	-7.8	i	i	i	·	·	·	·	·	·
CCCNC(=O)CSc1ccc(S(=O)(=O)N2CCCC2)cn1	·	·	·	i	·	·	·	·	·	·	·	·

Bioassay records deposited in PubChem by several laboratories.
